Values after ≈ are worked out from the molar mass of the structure shown.
Tested on: S. aureus strain 29213
Test: Whole cell growth inhibition
Format: cell-based
Conditions: Staphylococcus aureus, 29213, 18 h, read-out: MIC (whole cell growth inhibition)
Summary of the method: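 Racemic test compounds were assayed against CLSI-standardized S. aureus cultures. Growth was scored by turbidity at 600 nm and by visual inspection. The MIC was taken as the lowest concentration with no growth after 18 h incubation. There were n = 2 independent assays, each with duplicate technical replicates, and values are given with SEM.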

Row | MIC [µg/mL] | Structure (SMILES)
1 | 0.046 to 0.187 (≈ 0.086 to 0.35 µM) | COc1cc(Cc2cnc(N)nc2N)cc(/C=C/C(=O)N2N=Cc3ccccc3C2c2ccc(C)cc2)c1OC (stereo not drawn) [11j]
2 | 0.5 to 1 (≈ 0.972 to 1.94 µM) | CCCC1c2cc(C)c(C)cc2C=NN1C(=O)/C=C/c1cc(Cc2cnc(N)nc2N)cc(OC)c1OC (racemic) [13b, (±)-(E)-3-(5-((2,4-Diaminopyrimidin-5-yl)methyl)-2,3-dimethoxyphenyl)-1-(6,7-dimethyl-1-propylphthalazin-2(1H)-yl) prop-2-en-1-one]
3 | 0.0625 to 0.25 (≈ 0.128 to 0.514 µM) | CCCC1c2ccccc2C=NN1C(=O)/C=C/c1cc(Cc2cnc(N)nc2N)cc(OC)c1OC (stereo not drawn) [11a]
